In ChEMBL document CHEMBL3621126, “Difluoromethyl ketones: Potent inhibitors of wild type and carbamate-insensitive G119S mutant Anopheles gambiae acetylcholinesterase” (Bioorg Med Chem Lett, 2015):
In brackets after ≈: the same amount, converted by molar mass.

Tests used:
Acetylcholinesterase [1] = target: T1, Acetylcholinesterase (Homo sapiens, UniProt P22303); assay: Inhibition of recombinant human AChE after 10 mins by Ellman assay
Acetylcholinesterase [2] = target: T1, Acetylcholinesterase; assay: Inhibition of recombinant human AChE after 60 mins by Ellman assay
Acetylcholinesterase [3] = target: T2, Acetylcholinesterase (Anopheles gambiae, UniProt Q869C3); assay: Inhibition of recombinant Anopheles gambiae wild type AChE after 60 mins by Ellman assay
[4] = Inhibition of recombinant Anopheles gambiae AChE G119S mutant after 60 mins by Ellman assay
Acetylcholinesterase [5] = target: T2, Acetylcholinesterase; assay: Inhibition of recombinant Anopheles gambiae wild type AChE after 10 mins by Ellman assay
[6] = Inhibition of Anopheles gambiae AChE G119S mutant after 10 mins by Ellman assay
[7] = target: Acetylcholinesterase (Anopheles gambiae) (UniProt Q869C3); assay: Inhibition of recombinant Anopheles gambiae wild type AChE by Ellman assay; settings: TDE = time-dependent effect
Method in brief: (§1)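 Modified Ellman assay in microtiter plates with recombinant enzymes (human AChE, wild-type or G119S Anopheles gambiae AChE). Inhibitor preincubated 10 or 60 min at 23 ± 1°C, pH 7.7, 0.1% (v/v) DMSO, before adding substrate. Ten inhibitor concentrations were run alongside inhibitor-free control wells. IC50 was taken from sigmoidal plots of residual activity (v/v0) vs [I].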

Anopheles gambiae [8] = assay: Insecticidal activity against Anopheles gambiae G3 assessed as torsal contact toxicity by measuring mortality at 1000 ug/mL after 24 hrs by filter paper based method; assay type: functional; settings: G3, 24 h
Method in brief: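 Adult susceptible G3 An. gambiae were tested by the WHO treated-paper tarsal contact protocol. Papers were treated with ethanolic compound solutions at 1000 µg/mL and dried overnight. Mosquitoes were exposed 1 h and mortality recorded after 24 h.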

Anopheles gambiae [9] = assay: Insecticidal activity against Anopheles gambiae G3 assessed as fumigation mortality at 1000 ng/mL after 24 hrs by mason jar assay; assay type: functional; settings: G3, 24 h
Method in brief: (§2)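 Fumigation of adult G3 An. gambiae in a sealed 1 L vessel, with % mortality read after 24 h. Nominal concentration was calculated from the inhibitor mass delivered and the vessel volume.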

Anopheles gambiae [10] = assay: Insecticidal activity against Anopheles gambiae G3 assessed as mortality at 50 ng/insect after 24 hrs (reference value: 11 +/- 4%); assay type: functional
Acetylcholinesterase [11] = target: T1, Acetylcholinesterase; assay: Inhibition of recombinant human AChE by Ellman assay; settings: TDE = time-dependent effect; method in brief: as §1
Anopheles gambiae [12] = assay: Ratio of IC50 for recombinant Anopheles gambiae AChE G119S mutant to IC50 for recombinant wild type Anopheles gambiae AChE after 60 mins
Anopheles gambiae [13] = assay: Insecticidal activity against Anopheles gambiae G3 assessed as torsal contact toxicity by measuring mortality after 24 hrs by filter paper based method; assay type: functional; settings: G3, 24 h
Method in brief: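 Adult susceptible G3 An. gambiae were tested by the WHO treated-paper tarsal contact protocol. Papers were treated with ethanolic compound solutions and dried overnight. Mosquitoes were exposed 1 h and mortality recorded 24 h later.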

Anopheles gambiae [14] = assay: Insecticidal activity against Anopheles gambiae G3 assessed as mortality after 24 hrs; assay type: functional
[15] = Inhibition of recombinant Anopheles gambiae AChE G119S mutant after 330 mins by Ellman assay
Method in brief: (§3)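 Recombinant G119S mutant An. gambiae AChE; modified Ellman assay in microtiter plates at 23 ± 1°C, pH 7.7, 0.1% (v/v) DMSO. Enzyme preincubated with inhibitor over a range of concentrations before substrate added; inhibitor-free controls flank 10 concentrations, right-hand control used for residual activity (v/v0). IC50 taken from sigmoidal plots of v/v0 versus [I].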

[16] = Inhibition of recombinant Anopheles gambiae AChE G119S mutant after 1380 mins by Ellman assay; method in brief: as §3
Acetylcholinesterase [17] = target: Acetylcholinesterase (Electrophorus electricus, UniProt O42275); assay: Inhibition of electric eel AChE
Anopheles gambiae [18] = assay: Insecticidal activity against Anopheles gambiae G3 assessed as fumigation mortality at 10 ng/mL after 24 hrs by mason jar assay; assay type: functional; settings: G3, 24 h; method in brief: as §2

Chain of Acetylcholinesterase (Anopheles gambiae) (Q869C3 39-737 limits assumed): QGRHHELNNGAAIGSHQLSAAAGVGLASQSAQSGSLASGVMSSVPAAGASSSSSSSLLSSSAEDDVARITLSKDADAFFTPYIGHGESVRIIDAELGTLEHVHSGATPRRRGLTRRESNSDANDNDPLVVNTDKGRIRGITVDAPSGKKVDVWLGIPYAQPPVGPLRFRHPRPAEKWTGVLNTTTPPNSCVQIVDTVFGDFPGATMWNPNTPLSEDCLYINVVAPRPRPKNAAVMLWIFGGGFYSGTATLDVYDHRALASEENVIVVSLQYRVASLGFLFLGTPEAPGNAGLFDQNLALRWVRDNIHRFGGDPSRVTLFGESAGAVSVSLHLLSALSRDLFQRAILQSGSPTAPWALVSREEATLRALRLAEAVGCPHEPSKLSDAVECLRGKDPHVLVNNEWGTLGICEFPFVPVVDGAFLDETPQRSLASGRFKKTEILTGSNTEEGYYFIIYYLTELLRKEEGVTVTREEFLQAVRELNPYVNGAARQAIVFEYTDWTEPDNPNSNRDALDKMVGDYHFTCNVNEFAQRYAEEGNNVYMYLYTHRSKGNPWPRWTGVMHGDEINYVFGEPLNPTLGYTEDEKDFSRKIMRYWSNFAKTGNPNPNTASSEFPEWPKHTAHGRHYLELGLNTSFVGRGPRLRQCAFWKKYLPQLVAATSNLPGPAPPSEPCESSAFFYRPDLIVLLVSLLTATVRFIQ
T1 sequence (P22303 whole entry): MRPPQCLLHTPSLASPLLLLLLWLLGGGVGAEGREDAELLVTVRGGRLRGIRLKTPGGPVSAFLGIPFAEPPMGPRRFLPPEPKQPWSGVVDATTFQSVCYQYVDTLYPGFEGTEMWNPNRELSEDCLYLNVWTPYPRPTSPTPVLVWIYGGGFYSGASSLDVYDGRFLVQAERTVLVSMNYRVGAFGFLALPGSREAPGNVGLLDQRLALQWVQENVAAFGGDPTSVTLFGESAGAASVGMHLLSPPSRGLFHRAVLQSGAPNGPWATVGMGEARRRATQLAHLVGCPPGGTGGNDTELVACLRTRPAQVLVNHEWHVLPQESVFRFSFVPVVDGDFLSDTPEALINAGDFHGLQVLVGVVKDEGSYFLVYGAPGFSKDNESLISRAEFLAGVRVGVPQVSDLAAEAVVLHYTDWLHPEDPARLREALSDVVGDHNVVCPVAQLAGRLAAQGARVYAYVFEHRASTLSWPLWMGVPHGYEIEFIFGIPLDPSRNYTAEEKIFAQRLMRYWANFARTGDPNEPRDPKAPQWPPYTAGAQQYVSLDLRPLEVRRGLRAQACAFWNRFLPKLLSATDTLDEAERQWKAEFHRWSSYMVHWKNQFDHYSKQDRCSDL
T2 sequence (Q869C3 whole entry): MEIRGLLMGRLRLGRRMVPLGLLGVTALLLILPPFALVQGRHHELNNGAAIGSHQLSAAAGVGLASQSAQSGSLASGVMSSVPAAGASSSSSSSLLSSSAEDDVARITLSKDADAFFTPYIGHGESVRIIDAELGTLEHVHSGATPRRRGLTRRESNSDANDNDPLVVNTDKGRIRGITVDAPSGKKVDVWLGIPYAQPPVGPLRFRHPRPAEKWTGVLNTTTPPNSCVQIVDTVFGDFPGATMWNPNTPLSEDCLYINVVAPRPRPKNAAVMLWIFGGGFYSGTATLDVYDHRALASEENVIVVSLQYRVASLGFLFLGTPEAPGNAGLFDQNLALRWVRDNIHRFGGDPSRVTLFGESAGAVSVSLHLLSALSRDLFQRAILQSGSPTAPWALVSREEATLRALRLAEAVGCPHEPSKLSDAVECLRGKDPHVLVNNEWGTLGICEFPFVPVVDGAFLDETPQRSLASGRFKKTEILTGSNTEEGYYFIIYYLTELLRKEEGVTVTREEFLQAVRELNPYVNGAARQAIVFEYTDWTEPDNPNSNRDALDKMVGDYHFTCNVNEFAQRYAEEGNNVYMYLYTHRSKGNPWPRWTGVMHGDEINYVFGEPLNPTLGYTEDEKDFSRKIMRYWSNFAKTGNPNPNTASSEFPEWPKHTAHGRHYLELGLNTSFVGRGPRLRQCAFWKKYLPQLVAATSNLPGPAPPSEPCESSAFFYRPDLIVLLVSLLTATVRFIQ
Chain of Acetylcholinesterase (Electrophorus electricus, UniProt O42275) (O42275 whole entry): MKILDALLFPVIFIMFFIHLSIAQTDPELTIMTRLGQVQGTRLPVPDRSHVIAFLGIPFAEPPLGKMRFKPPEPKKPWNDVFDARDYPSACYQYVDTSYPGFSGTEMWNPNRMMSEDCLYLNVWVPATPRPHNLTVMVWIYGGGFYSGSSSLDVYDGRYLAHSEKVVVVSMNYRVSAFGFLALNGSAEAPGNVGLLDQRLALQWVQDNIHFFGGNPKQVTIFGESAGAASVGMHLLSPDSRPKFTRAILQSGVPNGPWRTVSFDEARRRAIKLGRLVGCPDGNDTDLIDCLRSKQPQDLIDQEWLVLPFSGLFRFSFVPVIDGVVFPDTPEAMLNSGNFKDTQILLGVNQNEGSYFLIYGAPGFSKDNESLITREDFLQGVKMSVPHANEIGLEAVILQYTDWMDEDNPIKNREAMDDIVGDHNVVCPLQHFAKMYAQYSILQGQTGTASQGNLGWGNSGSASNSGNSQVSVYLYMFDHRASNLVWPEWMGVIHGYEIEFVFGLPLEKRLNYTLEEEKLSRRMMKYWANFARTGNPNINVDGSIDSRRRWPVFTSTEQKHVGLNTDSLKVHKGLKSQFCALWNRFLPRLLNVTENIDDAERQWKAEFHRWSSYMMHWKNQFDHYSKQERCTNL

SMILES | IC50 (Acetylcholinesterase [1]) [µM] | IC50 (Acetylcholinesterase [2]) [µM] | IC50 (Acetylcholinesterase [3]) [µM] | IC50 [4] [µM] | IC50 (Acetylcholinesterase [5]) [µM] | IC50 [6] [µM] | inhibition [7] | mortality at 1000 µg/mL (Anopheles gambiae [8]) [%] | mortality at 1 µg/mL (Anopheles gambiae [9]) [%] | mortality (Anopheles gambiae [10]) [%] | inhibition (Acetylcholinesterase [11]) | Ratio IC50 (Anopheles gambiae [12]) | LC50 (Anopheles gambiae [13]) [µg/mL] | LD50 (Anopheles gambiae [14]) [ng] | IC50 [15] [µM] | IC50 [16] [µM] | Ki (Acetylcholinesterase [17]) [µM] | mortality at 0.01 µg/mL (Anopheles gambiae [18]) [%]
CCC(CC)n1cc(C(=O)C(F)(F)F)cn1 | 0.00377 | 0.00227 | 0.00068 | 1.73 | 0.00275 | > 10 | tde | 40 | 86 | 65 | tde | 2500 | – | – | – | – | – | –
CCCC(C)n1cc(C(=O)C(F)F)cn1 (stereo not drawn) | 0.149 | 0.158 | 0.0291 | 0.297 | 0.0234 | 0.797 | – | 0 | – | – | – | – | – | – | – | – | – | –
CC(C)Cn1cc(C(=O)C(F)(F)F)cn1 | 0.591 | 0.678 | 1.04 | > 10 | 0.95 | > 10 | tde | – | – | – | tde | – | – | – | – | – | – | –
CNC(=O)Oc1ccccc1OC(C)C [PROPOXUR] | 2.3 | 0.59 | 0.0436 | > 10 | 0.182 | > 10 | – | 39 | 0 | – | – | – | 32 (≈ 153 µM) | 0.2 | – | – | – | –
CC(C)(C)c1cccc(C(=O)C(F)(F)F)c1 | 0.0146 | 0.005 | 0.0181 | 20.8 | 0.0534 | > 10 | tde | 8 | – | – | tde | – | – | – | – | – | – | –
CCC(CC)n1cc(C(=O)C(F)F)cn1 | 0.0288 | 0.0352 | 0.00122 | 0.125 | 0.00101 | 0.68 | – | 0 | 57 | 21 | – | – | – | – | 0.0367 | 0.0251 | – | –
CC(=O)C(F)(F)CCC(C)(C)C | – | – | – | – | – | – | – | – | – | – | – | – | – | – | – | – | 0.0016 | –
CC(C)n1cc(C(=O)C(F)(F)F)cn1 | 0.0775 | 0.121 | 0.285 | > 10 | 0.142 | > 10 | tde | 20 | – | – | tde | – | – | – | – | – | – | –
CCCC(C)n1cc(C(=O)C(F)(F)F)cn1 (stereo not drawn) | 0.00715 | 0.00837 | 0.00206 | 2 | 0.00374 | 19.9 | tde | 0 | – | – | tde | – | – | – | – | – | – | –
CC(C)n1cc(C(=O)C(F)F)cn1 | 0.802 | 0.869 | 0.43 | 8.38 | 0.354 | 8.29 | – | 50 | – | – | – | – | – | – | – | – | – | –
CCCC(C)n1cc(C(=O)CF)cn1 (stereo not drawn) | 24.2 | 17.6 | 3.29 | > 10 | 3.52 | > 10 | – | 20 | – | – | – | – | – | – | – | – | – | –
CC(C)(C)c1cccc(C(=O)C(F)F)c1 | 0.00605 | – | – | – | – | – | – | 20 | – | – | – | – | – | – | – | – | – | –
CC(C)Cn1cc(C(=O)CF)cn1 | > 10 | > 10 | > 10 | > 10 | > 10 | > 10 | – | 20 | – | – | – | – | – | – | – | – | – | –
O=C(c1cnn(C2CCCC2)c1)C(F)F | 0.208 | 0.244 | 0.134 | 3.39 | 0.106 | 3.22 | – | 0 | – | – | – | – | – | – | – | – | – | –
CCC(C)n1cc(C(=O)CF)cn1 (stereo not drawn) | 16.9 | 18 | 2.86 | > 10 | 2.75 | > 10 | – | 65 | – | – | – | – | – | – | – | – | – | –
COP(=O)(OC)OC=C(Cl)Cl [DICHLORVOS] | – | – | 0.0601 | 0.3 | 0.324 | 1.65 | – | – | – | 83 | – | – | – | – | – | – | – | 100
CCC(CC)n1cc(C(=O)CF)cn1 | 5.29 | 5.19 | 0.337 | 3 | 0.355 | 2.99 | – | 85 | 8 | – | – | – | – | – | – | – | – | –
CC(C)(C)c1cccc(C(=O)CF)c1 | – | – | – | – | – | > 10 | – | 50 | – | – | – | – | – | – | – | – | – | –
C[Si](C)(C)c1cccc(C(=O)C(F)(F)F)c1 | 0.285 | 0.0929 | 0.257 | 10.1 | 0.848 | > 10 | tde | 10 | – | – | tde | – | – | – | – | – | – | –
CC(C)Cn1cc(C(=O)C(F)F)cn1 | 9.78 | 11 | 3.95 | > 10 | 3 | > 10 | – | – | – | – | – | – | – | – | – | – | – | –
O=C(CF)c1cnn(C2CCCC2)c1 | 2.5 | 1.31 | 1.54 | > 10 | 5.86 | > 10 | – | 0 | – | – | – | – | – | – | – | – | – | –
CCC(C)n1cc(C(=O)C(F)F)cn1 (stereo not drawn) | 0.11 | 0.0859 | 0.0252 | 0.185 | 0.0263 | 0.452 | – | 50 | – | – | – | – | – | – | – | – | – | –
O=C(c1cnn(C2CCCC2)c1)C(F)(F)F | 0.0052 | 0.00611 | 0.00154 | 3.52 | 0.00287 | > 10 | tde | 40 | – | – | tde | – | – | – | – | – | – | –
CCC(C)n1cc(C(=O)C(F)(F)F)cn1 (stereo not drawn) | 0.00647 | 0.00884 | 0.00229 | 2.34 | 0.00247 | 8.18 | tde | 30 | – | – | tde | – | – | – | – | – | – | –
CC(C)n1cc(C(=O)CF)cn1 | > 10 | > 10 | > 10 | > 10 | > 10 | > 10 | – | 85 | – | – | – | – | – | – | – | – | – | –
